# Key:
# [1] = test system: HCT-116; experiment: Antiproliferative activity against human HCT-116 cells assessed as reduction in cell viability incubated for 72 hrs by SRB assay; format: functional, cell-based; details: HCT-116, 72 h
# [2] = test system: A549; experiment: Antiproliferative activity against human A549 cells assessed as reduction in cell viability incubated for 72 hrs by SRB assay; format: functional, cell-based; details: A549, 72 h
# Procedure, shortened: (§1)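 Cell lines grown at 37 °C in 5% CO₂: A549 in RPMI1640, MCF-7 in DMEM, each with 10% FBS plus penicillin/streptomycin/amphotericin B. Cells exposed to a range of compound concentrations for 72 h, then TCA-fixed and SRB-stained. Growth inhibition = 100 − 100×(OD sample − OD day 0)/(OD negative control − OD day 0). IC50 from non-linear regression of percent growth against concentration.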
# [3] = test system: MCF7; experiment: Antiproliferative activity against human MCF7 cells assessed as reduction in cell viability incubated for 72 hrs by SRB assay; format: functional, cell-based; details: MCF7, 72 h; procedure, shortened: as §1
# [4] = target: Epidermal growth factor receptor (Homo sapiens, UniProt P00533); experiment: Inhibition of EGFR (unknown origin) using FAM-labeled peptide as substrate incubated for 10 mins followed by substrate addition and measured after 1 hr by mobility shift assay
# Sequence of Epidermal growth factor receptor (P00533 whole entry): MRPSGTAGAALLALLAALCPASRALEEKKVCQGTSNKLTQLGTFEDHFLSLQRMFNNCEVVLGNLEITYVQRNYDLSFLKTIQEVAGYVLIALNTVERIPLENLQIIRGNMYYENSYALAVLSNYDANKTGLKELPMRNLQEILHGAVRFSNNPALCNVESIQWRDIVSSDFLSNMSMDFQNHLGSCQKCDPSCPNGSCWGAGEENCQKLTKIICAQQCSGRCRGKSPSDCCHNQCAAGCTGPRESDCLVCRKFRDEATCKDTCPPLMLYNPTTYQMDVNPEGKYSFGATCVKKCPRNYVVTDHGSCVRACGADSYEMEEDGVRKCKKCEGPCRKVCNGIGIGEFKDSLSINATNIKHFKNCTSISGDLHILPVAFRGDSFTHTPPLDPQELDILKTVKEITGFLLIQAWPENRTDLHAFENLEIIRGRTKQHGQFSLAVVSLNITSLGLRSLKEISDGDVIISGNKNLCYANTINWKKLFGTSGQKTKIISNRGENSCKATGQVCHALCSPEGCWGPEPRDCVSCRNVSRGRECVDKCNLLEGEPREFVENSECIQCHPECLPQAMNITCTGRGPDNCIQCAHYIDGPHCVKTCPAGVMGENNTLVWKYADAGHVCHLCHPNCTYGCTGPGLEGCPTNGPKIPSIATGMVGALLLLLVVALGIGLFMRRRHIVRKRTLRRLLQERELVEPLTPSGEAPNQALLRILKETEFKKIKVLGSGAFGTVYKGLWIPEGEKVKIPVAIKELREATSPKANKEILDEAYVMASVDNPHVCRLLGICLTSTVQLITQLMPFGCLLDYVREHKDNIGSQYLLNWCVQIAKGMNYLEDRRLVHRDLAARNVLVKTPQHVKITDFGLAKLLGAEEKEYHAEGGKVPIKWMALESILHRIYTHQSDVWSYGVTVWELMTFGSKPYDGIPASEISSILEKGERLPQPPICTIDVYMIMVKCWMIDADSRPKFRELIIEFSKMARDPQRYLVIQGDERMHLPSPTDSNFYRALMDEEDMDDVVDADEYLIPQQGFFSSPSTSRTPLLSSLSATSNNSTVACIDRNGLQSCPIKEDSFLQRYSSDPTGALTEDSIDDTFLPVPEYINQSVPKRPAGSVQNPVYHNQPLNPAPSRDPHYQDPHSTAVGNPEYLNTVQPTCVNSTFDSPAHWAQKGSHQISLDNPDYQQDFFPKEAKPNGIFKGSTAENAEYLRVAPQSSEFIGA
# Procedure, shortened: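 Mobility shift assay in 50 mM HEPES pH 7.5, 10 mM MgCl₂, 2 mM DTT, 0.0015% Brij35. Compound in 10-point DMSO dilution, run in duplicate. Enzyme preincubated with compound 10 min at room temperature. FAM-labeled peptide and ATP then added and reaction run at 28 °C for 1 h. Stopped with EDTA buffer; conversion turned into percent inhibition and fitted to a Hill equation for IC50.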
structure (smiles),measurement,setting,value
COC(=O)CCn1cc(Nc2ncnc3ccc(-c4cnc(OC)c(NS(=O)(=O)c5ccc(F)cc5F)c4)cc23)cn1,IC50,[1],0.97 µM
same,IC50,[2],2.99 µM
same,IC50,[3],0.49 µM
COc1ncc(-c2ccc3ncnc(Nc4ccc(OCCO)nc4)c3c2)cc1NS(=O)(=O)c1ccc(F)cc1F,IC50,[1],2.34 µM
same,IC50,[2],4.12 µM
same,IC50,[3],4.3 µM
COC(=O)Cn1cc(Nc2ncnc3ccc(-c4cnc(OC)c(NS(=O)(=O)c5ccc(F)cc5F)c4)cc23)cn1,IC50,[1],1.26 µM
same,IC50,[2],4.28 µM
same,IC50,[3],0.67 µM
COc1ncc(-c2ccc3ncnc(Nc4ccc(OCCO)cc4)c3c2)cc1NS(C)(=O)=O,IC50,[1],4.86 µM
same,IC50,[2],5.2 µM
same,IC50,[3],3.27 µM
CCCCS(=O)(=O)Nc1cc(-c2ccc3ncnc(Nc4ccc(OCCO)nc4)c3c2)cnc1OC,IC50,[1],> 20 µM
same,IC50,[2],13.3 µM
same,IC50,[3],> 20 µM
COc1ncc(-c2ccc3ncnc(Nc4cnn(CCCO)c4)c3c2)cc1NS(C)(=O)=O,IC50,[1],1.42 µM
same,IC50,[2],3.6 µM
same,IC50,[3],0.73 µM
COc1ncc(-c2ccc3ncnc(Nc4ccc(OCCO)nc4)c3c2)cc1NS(C)(=O)=O,IC50,[1],5.36 µM
same,IC50,[2],5.08 µM
same,IC50,[3],3.08 µM
COc1ncc(-c2ccc3ncnc(Nc4cnn(CC(=O)O)c4)c3c2)cc1NS(=O)(=O)c1ccc(F)cc1F,IC50,[1],1.54 µM
same,IC50,[2],5.2 µM
same,IC50,[3],0.7 µM
COc1ncc(-c2ccc3ncnc(Nc4ccc(OCCO)c(F)c4)c3c2)cc1NS(=O)(=O)c1ccc(F)cc1F,IC50,[1],9.16 µM
same,IC50,[2],6.64 µM
same,IC50,[3],4.82 µM
COc1cc(Nc2ncnc3ccc(-c4cnc(OC)c(NS(=O)(=O)c5ccc(F)cc5F)c4)cc23)ccc1OCCO,IC50,[1],5.72 µM
same,IC50,[2],3.76 µM
same,IC50,[3],2.26 µM
COc1ncc(-c2ccc3ncnc(Nc4ccc(OCCO)c(Cl)c4)c3c2)cc1NS(=O)(=O)c1ccc(F)cc1F,IC50,[1],7.32 µM
same,IC50,[2],5.98 µM
same,IC50,[3],3.74 µM
COc1ncc(-c2ccc3ncnc(Nc4ccc(OCCCO)nc4)c3c2)cc1NS(=O)(=O)c1ccc(F)cc1F,IC50,[1],3.68 µM
same,IC50,[2],9.36 µM
same,IC50,[3],6.12 µM
COc1ncc(-c2ccc3ncnc(Nc4cnn(CCC(=O)O)c4)c3c2)cc1NS(=O)(=O)c1ccc(F)cc1F,IC50,[1],1.29 µM
same,IC50,[2],3.84 µM
same,IC50,[3],0.56 µM
COc1ncc(-c2ccc3ncnc(Nc4cnn(CCCO)c4)c3c2)cc1NS(=O)(=O)c1ccc(F)cc1F,IC50,[1],0.48 µM
same,IC50,[2],4.83 µM
same,IC50,[3],1.31 µM
COc1ncc(-c2ccc3nccc(-c4ccnnc4)c3c2)cc1NS(=O)(=O)c1ccc(F)cc1F [OMIPALISIB],IC50,[1],0.14 µM
same,IC50,[2],0.86 µM
same,IC50,[3],0.03 µM
COc1ncc(-c2ccc3ncnc(Nc4cnn(CCO)c4)c3c2)cc1NS(C)(=O)=O,IC50,[4],2.52 µM
same,IC50,[1],1.49 µM
same,IC50,[2],8.22 µM
same,IC50,[3],0.77 µM
COc1ncc(-c2ccc3ncnc(Nc4ccc(OCCO)cc4)c3c2)cc1NS(=O)(=O)c1ccc(F)cc1F,IC50,[1],1.06 µM
same,IC50,[2],2.69 µM
same,IC50,[3],1.65 µM
